Published values collected from several papers.
Target: Serine/threonine-protein kinase SIK3 (SIK3, Homo sapiens, UniProt Q9Y2K2)

SMILES	effect on	technique	tested at	remaining binding [%]
CC1CCCN1c1nccc(-c2cnn3ncccc23)n1 (centres unmarked)	binding	–	1 µM	94
C[C@H](c1ccc(F)cc1)N(Cc1cccc(C(=O)O)c1)C(=O)c1cnc2ccccc2c1	cell-free assay	competition with immobilised ligand	1 µM	80
O=C(Nc1c[nH]nc1C(=O)NC1CCNCC1)c1cc(F)cc(F)c1	binding	competition with immobilised ligand	1 µM	66
FC(F)(F)Oc1cccc(-c2cnc3ccc(-c4ccncc4)nn23)c1	cell-free assay	competition with immobilised ligand	5 µM	66
CN(c1nccc(-c2cnn3ncccc23)n1)C1CC1	binding	–	1 µM	100
c1cncc(-c2cccc(Nc3nccc(NC4CCCCC4)n3)c2)c1	binding	competition with immobilised ligand	10 µM	83
CN(C)C(=O)Cn1cc(-c2nc(C3(c4ccc(-c5cnc(N)nc5)cc4)CC3)no2)cn1	cell-free assay	competition with immobilised ligand	1 µM	100
Cc1cnc(Nc2ccc(C(=O)N3CCC(N4CCCC4)CC3)cc2)nc1-c1cc2ccccc2s1	binding	competition with immobilised ligand	1 µM	61
COc1cnc(Nc2cccc(S(N)(=O)=O)c2)nc1N1CCN(c2ccccc2)CC1	binding	competition with immobilised ligand	1 µM	84
O=C(NCCCC1CCCCC1)c1ccc(CNC(=O)c2cnn(-c3ccccc3)c2C(F)(F)F)cc1	cell-free assay	competition with immobilised ligand	0.1 µM	76
CNC(=O)[C@@H]1CC[C@@H](n2c(-c3ccc4cnccc4c3)nc3ccc(C(=O)NCc4cccc(C(N)=O)c4)cc32)C1	binding	competition with immobilised ligand	1 µM	88
N[C@@H]1CCN(c2nccc(-c3cnn4ncccc34)n2)C1	binding	–	1 µM	100
CCS(=O)(=O)c1cc2cc(C[C@](O)(CC(C)(C)c3ccc(F)cc3C(N)=O)C(F)(F)F)[nH]c2cn1	cell-free assay	competition with immobilised ligand	1 µM	85
O=C(NCCCN1CCOCC1)c1ccc(Nc2ncc(Cl)c(-c3ccc(Cl)s3)n2)cc1	binding	competition with immobilised ligand	1 µM	97
c1cnn2ncc(-c3ccnc(N4CCC45COC5)n3)c2c1	binding	–	1 µM	70
O=C(c1ccc(Nc2nccc(-c3cc4ccccc4s3)n2)cc1)N1CCC(N2CCCC2)CC1	binding	competition with immobilised ligand	1 µM	65
CCCCN(CCCC)C(=O)CN1C[C@H](c2cc(OC)c3c(c2)OCO3)[C@@H](C(=O)O)[C@@H]1CC(C)(C)CCC	cell-free assay	competition with immobilised ligand	1 µM	60.5
CN(C)c1nccc(-c2cnn3ncccc23)n1	binding	–	1 µM	99
O=C(O)[C@H]1[C@H](Cn2nnc3ccccc3c2=O)CC[C@@H]1C(=O)c1ccc(OCCC2CCOCC2)cc1	cell-free assay	competition with immobilised ligand	1 µM	61
C[C@@H]1CCN(c2nccc(-c3cnn4ncccc34)n2)C1	binding	–	1 µM	31
